An excerpt weighted towards active compounds, which were near 2.9% of everything screened.
CRFR2-BP ag: agonists of human CRF-binding protein/CRF-R2 receptor complex | HEK293 CRF-R2/CRF-BP, calcium dye fluorescence (FLIPR); percent of saturating CRF peptide response | 0.46% of 350,000 active | AID 588473 | activation, % at 13.2 µM;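 active means activation of at least 50%, plus an integration ratio under a set limit after plate pattern correction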;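 further: plate controls were neutral control wells without compound for no effect and CRF at EC100 for full effect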
DDE Tn6 FP inh: DD(E)-Tn6 binding inhibition, primary FP screen | P02675 | Fibrin DD(E) TRITC-Tn6 fluorescence polarization displacement | inhibition, % at 8.3 µM | 0.21% of 370,000 active;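 active means inhibition above a per-campaign cutoff: mean of compounds within control limits plus 3 SD, cut at about 15% in these data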;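 further: 0% = median of all compound wells on the plate and 100% = blocking peptide control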
Target sequence (P02675 whole entry, looked up): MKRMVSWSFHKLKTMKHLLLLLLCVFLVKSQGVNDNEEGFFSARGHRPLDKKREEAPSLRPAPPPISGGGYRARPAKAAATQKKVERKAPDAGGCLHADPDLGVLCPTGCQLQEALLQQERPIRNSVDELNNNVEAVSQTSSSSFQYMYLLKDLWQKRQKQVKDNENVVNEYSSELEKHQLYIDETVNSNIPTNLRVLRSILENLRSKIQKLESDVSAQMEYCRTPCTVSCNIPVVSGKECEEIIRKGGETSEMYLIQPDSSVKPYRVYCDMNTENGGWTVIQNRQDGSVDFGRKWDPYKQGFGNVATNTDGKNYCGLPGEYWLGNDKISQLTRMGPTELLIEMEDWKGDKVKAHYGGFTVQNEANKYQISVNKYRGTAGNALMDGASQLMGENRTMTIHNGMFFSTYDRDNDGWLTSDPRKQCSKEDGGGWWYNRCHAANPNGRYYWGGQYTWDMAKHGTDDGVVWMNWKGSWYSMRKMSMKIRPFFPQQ
Tn7 DDE FP: disrupts Tn7 cyclic peptide binding to fibrin D-Dimer-E complex. P02675. FP displacement of FITC-Tn7 peptide from fibrin DD(E); 0% = median of compound wells per plate. inhibition, % at 8.3 µM. 0.13% of 370,000 active. AID 720508;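 active means inhibition above the mean of compounds falling within the control limits plus 3 SD of them, cut at about 14% in these data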;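 further: 0% = plate median of compound wells and 100% = 10 µM Aha-Tn7 peptide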
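Assay system: Fibrin-DD(E) protein isolated from polymerized human fibrin clots; read-out basis: percent inhibition; medium: Tris/NaCl/CaCl2 buffer, pH 7.8; signal: FP measurement; incubation: 10 min plus 3 h, room temperature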
CRFBP-R2 block: antagonists of CRF-binding protein/CRF-R2 receptor complex. HEK293 CRF-R2/CRF-BP, CRF-induced calcium fluorescence. 0.59% of 350,000 active. inhibition, % at 11.8 µM. AID 588475;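 active means inhibition of the ligand-induced calcium signal above about 50% at the single tested concentration, limit read from the data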
proKLK7 act: proKLK7 (human) activation, primary screen; P49862; purified proKLK7, EDANS-DABCYL substrate fluorescence; 100% is mature enzyme control, 0% vehicle; activation, % at 7 µM; 0.9% of 370,000 active; AID 652039;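 active means activation above the mean of all tested compounds plus 3 SD, computed per campaign excluding outliers beyond control limits, cut at about 13% in these data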
Target sequence (P49862 whole entry, looked up): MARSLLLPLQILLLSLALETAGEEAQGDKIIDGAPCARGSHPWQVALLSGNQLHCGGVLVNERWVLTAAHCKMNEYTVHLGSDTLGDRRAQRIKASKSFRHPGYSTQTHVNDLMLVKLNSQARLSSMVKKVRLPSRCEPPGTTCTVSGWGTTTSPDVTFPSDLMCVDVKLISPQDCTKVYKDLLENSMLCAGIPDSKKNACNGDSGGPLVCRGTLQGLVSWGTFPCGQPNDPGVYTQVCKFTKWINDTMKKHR
CendR NRP1 mod: modulators of CendR peptide binding to human neuropilin-1 | O14786 | FAM-RPARPAR peptide binding to NRP-1, fluorescence polarization | inhibition, % at 25 µM | 0.85% of 360,000 active | AID 602438;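 active means inhibition or corrected inhibition above about 18%, plus a signal ratio from 0.5 to 1.5, limit read from the data, passing the limit was not always enough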
proKLK7 act conf: proKLK7 activation, confirmation; shares compounds with proKLK7 act; purified proKLK7, EDANS-DABCYL substrate fluorescence; scaled: vehicle 0, mature enzyme 100; activation, % at 7 µM; 68% of 3,200 active; AID 686949;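 active means activation, as change over the incubation, above the mean of all tested compounds plus 3 SD, cut at about 13% in these data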
EDANS interfere: optically interferes with EDANS-DABCYL signal, flagging KLK7 hits; shares compounds with proKLK7 act; EDANS-DABCYL substrate fluorescence interference, no enzyme, 4 h; solvent 0%, active enzyme control 100%; activation, % at 7 µM; 80% of 3,200 active; AID 686952;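 active means activation above the all-compound mean plus 3 SD, ignoring values outside control-based bounds, cut at about 4.8% in these data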;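 further: value is the 4 h activation minus the activation read at time zero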
K7 EDANS ctr: EDANS fluorescence interference in dose response, no enzyme. shares compounds with proKLK7 act. EDANS-DABCYL peptide fluorescence interference. EC50, µM. 20% of 250 active. AID 720493;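 active means compounds that raise the fluorescence signal in this interference counterscreen, with EC50 at or below 10 µM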;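 further: intact quenched peptide substrate alone read at 355 nm excitation and 520 nm emission; signal is fluorescence gain from T0 to T4 after four hours at room temperature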
Active calls of the source: *; nt = no result given; ! = not active in a repeat.

SMILES | CRFR2-BP ag | DDE Tn6 FP inh | Tn7 DDE FP | CRFBP-R2 block | proKLK7 act | CendR NRP1 mod | proKLK7 act conf | EDANS interfere | others
COc1ccc2[nH]c(=O)c(C(c3nnnn3CC3CCCO3)N3CCc4ccccc4C3)cc2c1 (stereo not drawn) | -0.4 | -6.1 | -6.2 | -5.0 | 20.5* | -2.2 | 11.4 | 9.9*
Cc1nnsc1-c1nc2ccccc2[nH]1 | -0.4 | 3.3 | 4.7 | 1.3 | 32.0* | -1.0 | 31.1* | 45.0*
CCOC(=O)Cn1cc(CN2C(C(=O)OC)CN(C3CC3)CCS2(=O)=O)nn1 (stereo not drawn) | nt | 4.1 | 1.2 | nt | -0.8 | nt | nt | nt
COc1ccc(Br)cc1S(=O)(=O)NCCN1CCOCC1 | 1.0 | -2.2 | 0.0 | 15.6 | 41.5* | 13.6 | -0.1 | 0.1
Cc1cc(OC(C)C(=O)NCC2CCC(C(=O)O)CC2)c2c(C)cc(=O)oc2c1 (stereo not drawn) | 1.8 | -2.6 | -1.1 | -2.3 | 12.8* | -6.8 | 12.0 | 12.2*
Oc1ccc2ccccc2c1C=Nc1ccccc1-c1nc2ccccc2[nH]1 | -0.9 | 6.0 | 2.6 | -27.0 | 38.0* | 2.2 | -42.9 | -39.3
C/C(=C/c1nc(N)n(Cc2ccccc2)c1Cc1ccccc1)Cn1[nH]c(=O)n(-c2ccccc2)c1=O | nt | -2.4 | -0.5 | nt | -0.2 | nt | nt | nt
CN(C(=O)c1ccncc1)c1nnc(-c2cnccn2)s1 | -2.4 | 5.6 | -6.2 | -19.2 | 32.6* | -7.7 | 77.1* | 82.2*
COc1ccc(-c2csc(-c3ccc(C(=O)O)cc3)n2)cc1 | -2.3 | 6.1 | -4.8 | 18.1 | 21.9* | -16.6 | 35.1* | 53.0*
CC1(C)Cc2c(sc(NC(=O)c3ccc(S(=O)(=O)N4CCCCCC4)cc3)c2C(N)=O)C(C)(C)N1 | -0.2 | -12.3 | 0.4 | -22.4 | 30.5* | -16.3 | 33.2* | 30.6*
CNc1cncc(-c2ccc(CN3CCOCC3)cc2)n1 | nt | -4.5 | 2.7 | nt | 82.4* | -7.2 | 67.4* | 77.9*
CC1CCCC(NC(=O)CSc2ccc(F)cc2)C1C (stereo not drawn) | -2.4 | 5.7 | 4.9 | 10.4 | -0.5 | 8.2 | nt | nt
C=CCN1C(=O)[C@H](CC(=O)NCC2CCCCC2)[C@@]2(C(=O)OCC)CCCC=C12 | nt | -5.3 | -1.2 | nt | 0.8 | nt | nt | nt
COc1cccc(/C=C2\CC3(OC(=O)c4ccccc4)CCCN2C3)c1 (stereo not drawn) | nt | -6.4 | -8.9 | nt | 0.3 | nt | nt | nt
Cc1cc(=O)oc2c3c(cc(OCC(=O)NC(Cc4ccc(Cl)cc4)C(=O)O)c12)OC(C)(C)CC3 (stereo not drawn) | 1.8 | 13.7 | 0.2 | 7.3 | 13.4* | -3.9 | 8.3 | 3.4
CCN(CC)S(=O)(=O)c1cccc(-c2nnc(SCC(N)=O)n2C)c1 | -1.5 | -1.6 | 4.8 | -13.2 | -0.2 | 0.2 | nt | nt
Nc1nc2c(ncn2[C@@H]2O[C@H](C(=O)NCC3CCCCC3)[C@@H](O)[C@H]2O)c(=O)[nH]1 | nt | -2.2 | -6.2 | nt | 0.7 | nt | nt | nt
COc1cccc(CN2CC(C(=O)NCCc3cn4cccnc4n3)CCC2=O)c1 (stereo not drawn) | 0.0 | 4.3 | 1.0 | -0.5 | 18.9* | 5.9 | 18.9* | 14.1* | K7 EDANS ctr=9.68*
Cn1c(=O)oc2cc(S(=O)(=O)N3CCN(C(=O)C4CCCO4)CC3)ccc21 (stereo not drawn) | nt | -3.1 | 8.1 | nt | 0.7 | nt | nt | nt
CC(C)OC(=O)c1c(N)n(CCCN2CCOCC2)c2nc3ccccc3nc12 | -1.3 | 2.9 | 2.9 | 1.2 | 28.2* | -4.7 | 8.9 | 7.4*
C[n+]1ccc(/C=C/c2c[nH]c3ccc(F)cc23)cc1 | 45.3 | 5.6 | -41.2 | -19.4 | 15.3* | 103.7 | 10.3 | 14.1*
CN(C)[C@H]1CCN(c2ccc3c(c2)O[C@@H]2CCN(C2)S3(=O)=O)C1 | nt | -2.5 | -3.9 | nt | 0.3 | nt | nt | nt
Clc1c(-c2ccccc2)nc2ccccn12 | -0.1 | 6.6 | 7.9 | 5.9 | -0.1 | -8.8 | nt | nt
C[C@H]1COc2cc(Br)ccc2S(=O)(=O)N1Cc1cn(Cc2ccco2)nn1 | nt | -3.9 | -6.7 | nt | 0.4 | nt | nt | nt
CCOC(=O)N1CCN(C(=O)C[C@H]2C[C@@]3(C(=O)OC)C(=C[C@H](COCc4ccccc4)O[C@@H]3C)N(Cc3ccc4c(c3)OCO4)C2=O)CC1 | nt | -4.7 | -8.8 | nt | 0.9 | nt | nt | nt
SMILES | CRFR2-BP ag | DDE Tn6 FP inh | Tn7 DDE FP | CRFBP-R2 block | proKLK7 act | CendR NRP1 mod | proKLK7 act conf | EDANS interfere | others
C=C(C)Cn1c2ccc(NC(=O)CCc3cccc(Cl)c3)cc2c(=O)n1C | nt | 6.0 | -1.8 | nt | 12.3 | -6.0 | nt | nt
CCc1nc(-c2cc3ccc(C)cc3[nH]c2=O)no1 | 1.3 | -2.3 | -6.4 | 5.3 | 1.3 | 5.6 | nt | nt
O=C(CSc1n[nH]c(=O)n1C1CC1)Nc1ccc(Cl)c(Cl)c1 | 0.7 | -6.1 | -5.7 | 0.4 | 0.0 | -6.2 | nt | nt
COC(=O)C1=C(C)N(Cc2ccc(C(F)(F)F)cc2)C(=NCc2ccccc2C(F)(F)F)NC1c1cccc(Cl)c1 (stereo not drawn) | nt | -2.7 | -1.9 | nt | -0.4 | nt | nt | nt
CNc1cncc(-c2cccc(NS(C)(=O)=O)c2)n1 | nt | -5.7 | -3.6 | nt | 129.6* | 1.6 | 44.7* | 56.5*
CN(C(=O)c1cccnc1)c1nnc(-c2ccccn2)s1 | 1.8 | -3.7 | -2.0 | 6.9 | 73.3* | 1.2 | 38.6* | 37.3*
COc1ccc(C2Nc3ccccc3C(=O)N2Cc2ccco2)cc1CN1C(=O)c2ccccc2C1=O (stereo not drawn) | -2.9 | 5.7 | -0.8 | -22.9 | 29.6*! | 8.7 | 11.0 | 5.8*
O=C(Nc1ccc2nsnc2c1)C1CC1 | -2.8 | -6.3 | -2.0 | -5.4 | 8.2 | 19.8 | nt | nt
COC(=O)C1=CN(CC2CCCO2)C=C(C(=O)OC)C1c1cccc(O)c1 (stereo not drawn) | -3.1 | 1.3 | -2.6 | 14.6 | 62.8* | -0.7 | 65.5* | 61.1*
CN(C(=O)c1cccc(C#N)c1)c1nnc(-c2cnccn2)s1 | -0.3 | 0.2 | 2.4 | -24.5 | 2.6 | -3.3 | nt | nt
COc1cc(-c2cc(=O)c3ccc(O)cc3o2)cc(OC)c1OC | nt | -2.3 | 4.5 | nt | 14.9* | 3.5 | 4.9 | 8.7*
